Measurements published in PubChem BioAssay.
Active and inactive are the calls of the source.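 Rule for the calls, unless noted: active = Her2 level under about 52% in both replicate screens, with viability over 70% of control (limit read from the data); inconclusive = Her2 under the limit in one screen only, or viability under 70%; inactive = Her2 level above the set limit.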

Experiments:
[1] = Her2 expression decrease, cell viability multiplex – SKBR3 breast tumor cells, AlphaScreen, ATP viability, primary screen (AID 461); details: SKBR3 Her2 protein level, 18-24 h, measured here: SKBR3 viability, ATP luminescence, at 10 µM;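 for Her2 level: lower value means less Her2 protein in the cells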;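 for viability: percent of carrier control wells set as 100% viability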
[2] = target: Receptor tyrosine-protein kinase erbB-2 (Homo sapiens) (UniProt P04626); assay: as above; details: 18-24 h, at 10 µM, stronger effect = lower value
Receptor tyrosine-protein kinase erbB-2 (Homo sapiens), sequence (P04626 whole entry, looked up): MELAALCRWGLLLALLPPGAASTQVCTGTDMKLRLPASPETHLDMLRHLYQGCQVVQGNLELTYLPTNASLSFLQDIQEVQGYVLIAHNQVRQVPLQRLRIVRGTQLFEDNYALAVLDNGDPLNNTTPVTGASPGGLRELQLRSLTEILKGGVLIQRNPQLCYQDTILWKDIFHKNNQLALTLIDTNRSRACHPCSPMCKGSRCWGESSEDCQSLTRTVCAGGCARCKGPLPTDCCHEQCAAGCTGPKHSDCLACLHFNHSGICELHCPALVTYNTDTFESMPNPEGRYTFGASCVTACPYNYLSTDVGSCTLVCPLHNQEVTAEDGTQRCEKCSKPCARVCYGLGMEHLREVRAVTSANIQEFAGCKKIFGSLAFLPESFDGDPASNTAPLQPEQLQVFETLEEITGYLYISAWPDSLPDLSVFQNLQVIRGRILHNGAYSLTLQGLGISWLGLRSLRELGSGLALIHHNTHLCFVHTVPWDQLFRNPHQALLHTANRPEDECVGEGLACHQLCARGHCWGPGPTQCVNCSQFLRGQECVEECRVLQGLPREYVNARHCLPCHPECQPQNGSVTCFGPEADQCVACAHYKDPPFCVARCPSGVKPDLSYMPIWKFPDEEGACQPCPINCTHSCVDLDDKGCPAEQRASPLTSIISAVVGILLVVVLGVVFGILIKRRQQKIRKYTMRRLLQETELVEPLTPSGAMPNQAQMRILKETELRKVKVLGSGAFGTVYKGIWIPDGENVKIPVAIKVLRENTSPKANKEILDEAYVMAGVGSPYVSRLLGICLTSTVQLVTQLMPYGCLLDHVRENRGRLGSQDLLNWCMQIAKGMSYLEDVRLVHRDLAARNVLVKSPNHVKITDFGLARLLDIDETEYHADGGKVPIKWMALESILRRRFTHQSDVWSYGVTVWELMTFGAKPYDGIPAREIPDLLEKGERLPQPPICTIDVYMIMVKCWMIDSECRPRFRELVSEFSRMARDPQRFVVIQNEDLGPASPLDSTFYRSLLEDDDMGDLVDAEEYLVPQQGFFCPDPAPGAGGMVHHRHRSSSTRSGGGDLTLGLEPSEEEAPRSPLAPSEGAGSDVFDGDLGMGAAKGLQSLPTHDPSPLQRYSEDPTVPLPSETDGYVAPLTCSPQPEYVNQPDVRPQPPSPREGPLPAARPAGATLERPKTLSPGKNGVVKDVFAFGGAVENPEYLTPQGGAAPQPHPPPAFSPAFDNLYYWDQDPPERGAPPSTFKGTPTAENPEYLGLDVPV

[3] = reduced viability of SK-BR-3 breast cancer cells – cell-based, 24 h, human, pilot screen (AID 572;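 active = viability at or below 10% of carrier control in both of two separate runs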;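 note: compound exposure lasted between 18 and 24 h rather than exactly 24 h; 100% = carrier-treated control wells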); details: SK-BR-3 viability, CellTiter-Glo luminescence, at 10 µM, stronger effect = lower value
[4] = HUVEC growth inhibition – cell-based, human, primary screen (AID 575;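 active = viability at or below 30% in both replicate assays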;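 note: 100% = median of untreated cell wells with 0.1% DMSO on each plate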); details: HUVEC proliferation, CellTiter-Glo luminescence, 72 h; at 10 µM; stronger effect = lower value
Procedure, shortened: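 Test system: primary human umbilical vein endothelial cells. Quantity: 1250 cells/well. Compound: single 10 µM dose, 0.1% DMSO, from 5x medium stock. Timing: 72 h treatment at 37 °C. Detection: ATP-based CellTiter-Glo luminescent read. Benchmarks: vehicle and MePR control wells. Format: 384-well plates coated with collagen.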

[5] = H69AR cell proliferation blockers – human, duplicate replicates, primary screen (AID 580;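 active = viability at or under a set limit in both replicates, limit being median viability minus 3 SD, cut at about 48% in these data, passing the limit was not always enough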;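 note: 100% = mean luminescence of untreated wells and 0% = no signal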); details: H69AR lung tumor cells viability, ATP luminescence, 72 h; at 10 µM; stronger effect = lower value
[6] = MRP1 drug-resistance reversers in H69AR cells – cell-based, doxorubicin co-treatment, pilot screen (AID 601;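 active = viability loss from added drug above about 55%, and viability with drug at most 40%, in both replicates, limit read from the data, passing the limit was not always enough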); details: CellTiter-Glo, 72 h, at 10 µM; for differential viability (reversal): stronger effect = higher value
[7] = yeast transport mutant growth inhibition pilot in 384-well plates, post-Golgi transport modulator project (AID 636; in the data active = inhibition above about 31%); details: absorbance 615 nm, about 18 h, stronger effect = higher value
[8] = growth suppression of yeast trafficking mutant, preliminary HTS, modulators of trafficking downstream of Golgi apparatus project, 1536-format plate, OD 615 nm (AID 637; in the data active = inhibition above about 30%); details: yeast transport mutant growth, absorbance 615 nm, 18 h; stronger effect = higher value
[9] = H69AR cells + 2 uM doxorubicin, measured here: viability with 2 uM doxorubicin, stronger effect = lower value
[10] = H69AR cells, compound alone cytotoxicity

| SMILES | viability [1] [%] | Her2 level [2] | viability [3] | viability [4] | viability [5] | differential viability (reversal) ([6]; H69AR cells + 2 uM doxorubicin) | viability [6, 9] [%] | viability [6, 10] [%] | inhibition [7] | inhibition [8] |
| --- | --- | --- | --- | --- | --- | --- | --- | --- | --- | --- |
| C=CCOc1cccc(C2/C(=C(\O)c3ccc(F)cc3)C(=O)C(=O)N2CCN(C)C)c1 (stereo not given) | 96.5 | 97.5% (inactive) | 96.5% (inactive) | 98% (inactive) | 105% (inactive) | 10.4% (inactive) | 94.6 | 105 | -2.11% (inactive) | 0.98% (inactive) |
| CC(Oc1ccc(Cl)cc1Cl)c1nc(-c2ccc(NC(=O)c3cccnc3)cc2)no1 (stereo not given) | 93.5 | 74.5% (inactive) | 93.5% (inactive) | 55% (inactive) | 8.04% (active) | -10.7% (inactive) | 18.8 | 8.04 | 0% (inactive) | 22.2% (inactive) |
| Cc1ccc(S(=O)(=O)Cn2nnnc2CN(Cc2ccco2)CC2CCCO2)cc1 (stereo not given) | 90 | 96.5% (inactive) | 90% (inactive) | 110% (inactive) | 83.3% (inactive) | -0.665% (inactive) | 84 | 83.3 | -2.53% (inactive) | 44.8% (active) |
| Nc1ncnc2nc(SCCN3CCCCC3)[nH]c12 | 119 | 88% (inactive) | 119% (inactive) | 102% (inactive) | 100% (inactive) | 3.13% (inactive) | 97.3 | 100 | 3.29% (inactive) | -5.32% (inactive) |
| Cc1csc(SCc2nc3sc4c(c3c(=O)[nH]2)CCC4)n1 | 116 | 122% (inactive) | 116% (inactive) | 103% (inactive) | 87.8% (inactive) | 1.88% (inactive) | 86 | 87.8 | -6.16% (inactive) | 0% (inactive) |
| Cc1cc(OCC(=O)Nc2ccc3oc(-c4ccncc4)nc3c2)ccc1Cl | 92.5 | 121% (inactive) | 92.5% (inactive) | 68% (inactive) | 60.1% (inactive) | 1.31% (inactive) | 58.7 | 60.1 | 3.95% (inactive) | 8.85% (inactive) |
| COC(=O)Cn1cnc2c(nnn2-c2ccc(C)cc2)c1=O | 86 | 108% (inactive) | 86% (inactive) | 112% (inactive) | 94.7% (inactive) | 7% (inactive) | 87.7 | 94.7 | -6.62% (inactive) | -2.17% (inactive) |
| CCc1cccc(NS(=O)(=O)c2c(C)n[nH]c2C)c1 | 92 | 96% (inactive) | 92% (inactive) | 110% (inactive) | 107% (inactive) | 13.2% (inactive) | 93.5 | 107 | -6.05% (inactive) | -5.08% (inactive) |
| Cc1nnc(SCC(=O)N(C(C)C)C(C)C)nc1C | 75.5 | 88.5% (inactive) | 75.5% (inactive) | 95% (inactive) | 103% (inactive) | 10.3% (inactive) | 93.2 | 103 | -5.6% (inactive) | -1.31% (inactive) |
| CCOC(=O)c1cc2sccc2n1Cc1ccccc1 | 100 | 116% (inactive) | 100% (inactive) | 97.9% (inactive) | 96% (inactive) | 15.4% (inactive) | 80.7 | 96 | -2.8% (inactive) | 1.8% (inactive) |
| COc1ccc(C)cc1NS(=O)(=O)c1ccc(NS(=O)(=O)c2ccc(NC(C)=O)cc2)cc1 | 128 | 104% (inactive) | 128% (inactive) | 94.9% (inactive) | 93.5% (inactive) | 4.67% (inactive) | 88.9 | 93.5 | -6.67% (inactive) | 1.29% (inactive) |
| COC(=O)C1=C(C)C(c2cccs2)NC(=O)N1C (stereo not given) | 92.5 | 86.5% (inactive) | 92.5% (inactive) | 102% (inactive) | 95.3% (inactive) | 10.1% (inactive) | 85.2 | 95.3 | -6.13% (inactive) | 1.48% (inactive) |
| CCn1c(=O)cc(SCC(=O)N2CCN(C3CCCCC3)CC2)c2ccccc21 | 88.5 | 77% (inactive) | 88.5% (inactive) | 79.2% (inactive) | 83.5% (inactive) | 7.01% (inactive) | 76.5 | 83.5 | -0.92% (inactive) | 0.18% (inactive) |
| Cc1cc(Nc2ccc(C(=O)O)cc2)n2nc(C)nc2n1 | 101 | 96.5% (inactive) | 101% (inactive) | 90.5% (inactive) | 109% (inactive) | 9.93% (inactive) | 99.2 | 109 | -4.67% (inactive) | 4.92% (inactive) |
| CN1CCN(c2oc(COc3ccc(-c4ccccc4)cc3)nc2C#N)CC1 | 83.5 | 72.5% (inactive) | 83.5% (inactive) | 66.3% (inactive) | 78.3% (inactive) | 17.7% (inactive) | 60.5 | 78.3 | -5.6% (inactive) | 0.79% (inactive) |
| O=C(CSc1nnc(-c2c[nH]c3ccccc23)o1)N(Cc1ccccc1)c1ccc(F)cc1 | 100 | 102% (inactive) | 100% (inactive) | 65.9% (inactive) | 82.4% (inactive) | -14.3% (inactive) | 96.6 | 82.4 | 2.53% (inactive) | 7.7% (inactive) |
| CCN(Cc1nc2ccccc2c(=O)[nH]1)Cc1nc2cc(OC)c(OC)cc2c(=O)[nH]1 | 88.5 | 114% (inactive) | 88.5% (inactive) | 99.5% (inactive) | 89.8% (inactive) | -2.33% (inactive) | 92.1 | 89.8 | 0.54% (inactive) | 9.83% (inactive) |
| COC(=O)CCCCCNc1ccc(C(=O)OC)cc1N | 107 | 86% (inactive) | 107% (inactive) | 98.5% (inactive) | 91.5% (inactive) | 6.14% (inactive) | 85.4 | 91.5 | -7.16% (inactive) | -6.5% (inactive) |
| O=C(O)c1cc2c([nH]c1=O)CCCC2 | 93.5 | 81.5% (inactive) | 93.5% (inactive) | 95% (inactive) | 88.8% (inactive) | 0.75% (inactive) | 88 | 88.8 | -2.24% (inactive) | -1.82% (inactive) |
| CCOC(OCC)P(=O)(C(C)C)C(C)C | 87 | 87% (inactive) | 87% (inactive) | 103% (inactive) | 91.8% (inactive) | 3.12% (inactive) | 88.6 | 91.8 | -1.17% (inactive) | -5.08% (inactive) |
| Cc1nc2ccccc2c(=O)n1CC(=O)N1CCOCC1 | 120 | 90.5% (inactive) | 120% (inactive) | 107% (inactive) | 90.4% (inactive) | -9.46% (inactive) | 99.8 | 90.4 | 0.67% (inactive) | -4.35% (inactive) |
| O=C(CN1CCOCC1)N1CCCc2c1c(=O)oc1ccc(OCc3ccccc3)cc21 | 82 | 99.5% (inactive) | 82% (inactive) | 94.8% (inactive) | 77.2% (inactive) | 4.61% (inactive) | 72.6 | 77.2 | -5.07% (inactive) | -4.1% (inactive) |
| CC(C)(C)c1ccc(C(=O)Nc2cnccn2)cc1 | 79.5 | 114% (inactive) | 79.5% (inactive) | 98.1% (inactive) | 100% (inactive) | 18.8% (inactive) | 81.5 | 100 | -4.87% (inactive) | 0.67% (inactive) |
| COC(=O)c1ccccc1NS(=O)(=O)c1ccc(F)cc1 | 120 | 83.5% (inactive) | 120% (inactive) | 104% (inactive) | 102% (inactive) | 13.1% (inactive) | 88.4 | 102 | -7.26% (inactive) | -3.49% (inactive) |
| COC(=O)c1c(-c2ccc(F)cc2)noc1N | 94 | 97.5% (inactive) | 94% (inactive) | 89.4% (inactive) | 93.3% (inactive) | 3.79% (inactive) | 89.5 | 93.3 | -2.97% (inactive) | 1.33% (inactive) |
| CCOC(=O)CSc1nnc([C@H](C)NC(=O)OC(C)(C)C)o1 | 104 | 97% (inactive) | 104% (inactive) | 107% (inactive) | 106% (inactive) | 20.2% (inactive) | 85.7 | 106 | -5.58% (inactive) | -10.2% (inactive) |
| N#Cc1nc(COc2ccc(Br)cc2)oc1N1CCCC1 | 99 | 90% (inactive) | 99% (inactive) | 89.4% (inactive) | 87.5% (inactive) | 0.745% (inactive) | 86.7 | 87.5 | -7.07% (inactive) | 0.66% (inactive) |
| CCCCn1c(NCCC)nc2c1c(=O)[nH]c(=O)n2C | 96 | 80% (inactive) | 96% (inactive) | 113% (inactive) | 93.7% (inactive) | 12.8% (inactive) | 81 | 93.7 | -3.51% (inactive) | -0.66% (inactive) |
| Cc1ccccc1NC(=O)NCCCN1CCN(C2CCCCC2)CC1 | 102 | 102% (inactive) | 102% (inactive) | 104% (inactive) | 95.8% (inactive) | 2.42% (inactive) | 93.4 | 95.8 | -1.04% (inactive) | 0.16% (inactive) |
